Active and inactive are the calls of the source. The rule behind the calls is not given here.
What was measured:
[1] = target: Muscarinic acetylcholine receptor M4 (Homo sapiens, UniProt P08173); assay: Inhibition of M4 receptor (unknown origin) by radioligand binding assay
[2] = target: Muscarinic acetylcholine receptor M2 (Homo sapiens, UniProt P08172); assay: Inhibition of M2 receptor (unknown origin) by radioligand binding assay
Outline: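 Radioligand competition binding; the value is reported as a Ki.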

Homo sapiens = species on record: Homo sapiens; assay: Binding affinity to L3MBTL3 D381A mutant (unknown origin) by ITC assay
[3] = target: E3 ubiquitin-protein ligase UHRF1 (Homo sapiens, UniProt Q96T88); assay: Inhibition of tudor domain containing UHRF1 (unknown origin) using H4K20me2 peptide by Alpha-Screen methylated histone peptide competition assay
Sequence of E3 ubiquitin-protein ligase UHRF1 (Q96T88 whole entry, the tested form may be a part): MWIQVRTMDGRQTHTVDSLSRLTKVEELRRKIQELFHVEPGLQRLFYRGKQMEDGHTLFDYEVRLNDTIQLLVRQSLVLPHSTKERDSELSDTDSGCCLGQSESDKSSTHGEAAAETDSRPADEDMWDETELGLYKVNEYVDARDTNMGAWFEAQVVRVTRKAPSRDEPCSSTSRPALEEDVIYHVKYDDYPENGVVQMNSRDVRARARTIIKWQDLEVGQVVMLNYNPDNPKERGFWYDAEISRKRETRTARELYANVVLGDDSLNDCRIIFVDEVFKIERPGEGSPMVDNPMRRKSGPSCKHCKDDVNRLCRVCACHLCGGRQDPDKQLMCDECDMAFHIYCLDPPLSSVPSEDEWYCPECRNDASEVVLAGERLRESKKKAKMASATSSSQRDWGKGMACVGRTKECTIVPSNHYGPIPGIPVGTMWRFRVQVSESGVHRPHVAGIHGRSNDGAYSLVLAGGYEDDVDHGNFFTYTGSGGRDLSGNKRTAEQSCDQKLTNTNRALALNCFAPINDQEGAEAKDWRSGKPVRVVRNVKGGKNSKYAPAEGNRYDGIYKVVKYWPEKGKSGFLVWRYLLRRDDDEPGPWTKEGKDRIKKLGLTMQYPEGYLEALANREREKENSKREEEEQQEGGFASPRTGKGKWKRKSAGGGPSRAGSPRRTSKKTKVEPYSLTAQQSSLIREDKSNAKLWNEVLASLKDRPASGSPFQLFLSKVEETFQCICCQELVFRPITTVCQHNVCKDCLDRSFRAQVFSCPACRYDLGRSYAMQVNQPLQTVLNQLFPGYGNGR

HEK293 = assay: Effect on overall protein levels of GFP-3MBT tagged L3MBTL3 (unknown origin) expressed in HEK293 cells up to 5 uM by immunofluorescence assay; assay type: functional, cell-based; conditions: Homo sapiens
[4] = target: T1, Lethal(3)malignant brain tumor-like protein 3 (Homo sapiens, UniProt Q96JM7); assay: Inhibition of L3MBTL3 (unknown origin) using H4K20me2 peptide by Alpha-Screen methylated histone peptide competition assay
T1 sequence (Q96JM7 whole entry): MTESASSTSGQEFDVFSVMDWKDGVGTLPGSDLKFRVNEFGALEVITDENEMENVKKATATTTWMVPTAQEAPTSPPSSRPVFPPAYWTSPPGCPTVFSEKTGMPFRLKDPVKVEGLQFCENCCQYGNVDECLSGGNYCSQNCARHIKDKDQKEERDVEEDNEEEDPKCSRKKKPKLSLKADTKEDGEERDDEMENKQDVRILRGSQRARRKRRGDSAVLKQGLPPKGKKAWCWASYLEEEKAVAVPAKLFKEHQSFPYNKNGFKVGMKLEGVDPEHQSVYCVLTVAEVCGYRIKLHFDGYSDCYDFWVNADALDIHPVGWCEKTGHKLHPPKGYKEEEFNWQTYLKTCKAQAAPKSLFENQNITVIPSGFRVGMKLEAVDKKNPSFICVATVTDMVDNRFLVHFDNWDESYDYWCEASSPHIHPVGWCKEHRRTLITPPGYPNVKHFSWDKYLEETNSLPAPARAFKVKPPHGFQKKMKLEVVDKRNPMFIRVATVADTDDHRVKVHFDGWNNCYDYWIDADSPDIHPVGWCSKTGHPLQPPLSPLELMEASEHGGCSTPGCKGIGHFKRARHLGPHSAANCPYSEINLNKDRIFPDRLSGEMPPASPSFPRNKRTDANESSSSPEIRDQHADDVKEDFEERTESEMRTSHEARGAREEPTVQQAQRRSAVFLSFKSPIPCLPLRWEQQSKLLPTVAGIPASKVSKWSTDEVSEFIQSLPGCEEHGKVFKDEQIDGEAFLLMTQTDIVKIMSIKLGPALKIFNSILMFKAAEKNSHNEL

[5] = target: Mortality factor 4-like protein 1 (Homo sapiens, UniProt Q9UBU8); assay: Binding affinity to MRG15 (unknown origin) by ITC assay
Sequence of Mortality factor 4-like protein 1 (Q9UBU8 whole entry): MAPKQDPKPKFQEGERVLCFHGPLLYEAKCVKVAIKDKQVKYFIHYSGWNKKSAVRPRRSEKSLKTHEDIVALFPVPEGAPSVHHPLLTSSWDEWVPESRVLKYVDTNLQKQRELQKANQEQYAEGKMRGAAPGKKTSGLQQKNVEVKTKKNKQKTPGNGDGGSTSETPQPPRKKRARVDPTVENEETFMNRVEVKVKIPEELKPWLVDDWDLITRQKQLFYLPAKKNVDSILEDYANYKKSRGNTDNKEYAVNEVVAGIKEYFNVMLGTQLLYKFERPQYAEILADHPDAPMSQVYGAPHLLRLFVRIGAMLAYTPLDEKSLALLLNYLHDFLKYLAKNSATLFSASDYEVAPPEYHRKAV

[6] = target: Alpha-2C adrenergic receptor (Homo sapiens, UniProt P18825); assay: Inhibition of alpha2C receptor (unknown origin) by radioligand binding assay
Sequence of Alpha-2C adrenergic receptor (P18825 whole entry): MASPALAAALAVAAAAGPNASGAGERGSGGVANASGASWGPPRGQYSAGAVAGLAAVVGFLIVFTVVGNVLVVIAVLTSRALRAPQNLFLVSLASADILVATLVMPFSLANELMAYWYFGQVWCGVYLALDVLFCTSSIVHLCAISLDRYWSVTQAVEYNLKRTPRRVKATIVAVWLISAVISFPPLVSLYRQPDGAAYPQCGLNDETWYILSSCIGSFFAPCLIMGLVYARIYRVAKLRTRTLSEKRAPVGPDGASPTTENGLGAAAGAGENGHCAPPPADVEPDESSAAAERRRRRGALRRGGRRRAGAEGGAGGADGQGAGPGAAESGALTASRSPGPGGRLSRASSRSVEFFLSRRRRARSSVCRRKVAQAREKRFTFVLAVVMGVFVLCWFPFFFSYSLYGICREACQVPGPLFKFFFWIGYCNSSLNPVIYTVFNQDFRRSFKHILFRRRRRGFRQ

Sequence of Muscarinic acetylcholine receptor M2 (P08172 whole entry): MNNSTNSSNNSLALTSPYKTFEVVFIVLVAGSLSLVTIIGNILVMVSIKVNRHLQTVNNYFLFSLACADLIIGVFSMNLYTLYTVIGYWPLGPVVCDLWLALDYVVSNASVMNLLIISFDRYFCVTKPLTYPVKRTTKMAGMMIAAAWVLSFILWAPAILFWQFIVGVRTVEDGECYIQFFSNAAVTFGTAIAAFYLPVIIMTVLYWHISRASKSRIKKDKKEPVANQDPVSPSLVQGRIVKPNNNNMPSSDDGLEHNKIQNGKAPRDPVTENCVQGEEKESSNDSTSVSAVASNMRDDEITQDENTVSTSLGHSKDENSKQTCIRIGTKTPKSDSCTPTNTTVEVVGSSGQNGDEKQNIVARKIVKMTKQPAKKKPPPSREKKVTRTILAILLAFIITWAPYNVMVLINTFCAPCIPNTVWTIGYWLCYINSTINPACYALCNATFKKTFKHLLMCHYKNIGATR
Sequence of Muscarinic acetylcholine receptor M4 (P08173 whole entry): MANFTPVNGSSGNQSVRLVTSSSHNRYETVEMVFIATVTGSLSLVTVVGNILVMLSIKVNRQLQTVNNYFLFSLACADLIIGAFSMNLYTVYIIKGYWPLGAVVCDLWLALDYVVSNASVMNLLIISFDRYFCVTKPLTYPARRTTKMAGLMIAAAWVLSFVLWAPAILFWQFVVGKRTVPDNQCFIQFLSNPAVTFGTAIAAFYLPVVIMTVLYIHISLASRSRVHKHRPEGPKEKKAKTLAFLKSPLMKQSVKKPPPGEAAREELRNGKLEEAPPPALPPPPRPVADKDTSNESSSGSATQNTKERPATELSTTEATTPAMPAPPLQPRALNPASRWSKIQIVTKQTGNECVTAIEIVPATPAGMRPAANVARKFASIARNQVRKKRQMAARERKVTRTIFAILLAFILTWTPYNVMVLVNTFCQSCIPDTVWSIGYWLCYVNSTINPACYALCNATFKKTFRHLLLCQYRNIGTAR

O=C(c1ccc(C(=O)N2CCC(N3CCCC3)CC2)c(Nc2ccccc2)c1)N1CCC(N2CCCC2)CC1
Ki [1]: 400 nM | Ki [2]: 72 nM | Activity (Homo sapiens): inactive | IC50 [3]: > 30000 nM | inhibition (HEK293): inactive | IC50 [4]: 40 nM | Kd [5]: 28900 nM | Ki [6]: 860 nM
